Assays:
[1] = target: Human immunodeficiency virus type 1 integrase (Human immunodeficiency virus 1, UniProt Q7ZJM1); assay: Inhibition of HIV1 integrase by ELISA
In short: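 HIV-1 integrase activity was read out by ELISA, and inhibition was expressed as an IC50.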

[2] = test system: MCF7; assay: Cytotoxicity against human MCF7 cells by MTT assay; assay type: functional, cell-based
[3] = test system: A549; assay: Cytotoxicity against human A549 cells by MTT assay; assay type: functional, cell-based
[4] = Cytotoxicity against human BCG823 cells by MTT assay; assay type: functional, cell-based
[5] = test system: BEL-7404 (Homo sapiens); assay: Cytotoxicity against human BEL-7404 cells by MTT assay

Chain of Human immunodeficiency virus type 1 integrase (Q7ZJM1 whole entry): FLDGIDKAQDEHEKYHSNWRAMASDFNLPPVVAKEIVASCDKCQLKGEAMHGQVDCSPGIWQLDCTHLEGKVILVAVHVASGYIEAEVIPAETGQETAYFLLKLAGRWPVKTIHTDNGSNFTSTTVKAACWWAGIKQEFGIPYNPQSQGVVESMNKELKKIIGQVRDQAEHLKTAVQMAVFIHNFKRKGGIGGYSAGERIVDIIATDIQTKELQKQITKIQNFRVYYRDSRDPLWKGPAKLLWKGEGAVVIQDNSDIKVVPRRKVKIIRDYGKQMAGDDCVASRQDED

Row | Structure (SMILES) | IC50 [1] | IC50 [2] | IC50 [3] | IC50 [4] | IC50 [5]
1 | COc1cc(/C=C/C(=O)O)cc([N+](=O)[O-])c1O | > 100 µM |  |  |  | 
2 | CCC(C)OC(=O)/C=C/c1ccc(O)c(O)c1 (stereo not drawn) | > 100 µM |  |  |  | 
3 | O=C(/C=C/c1ccc(O)c(O)c1)OCCc1ccccc1 [CAFFEIC ACID PHENETHYL ESTER] | > 100 µM | 26.7 µM | 83.6 µM | 44.6 µM | 5.5 µM
4 | CCCCCCCOC(=O)/C=C/c1ccc(O)c(O)c1 | > 100 µM |  |  |  | 
5 | COc1c(O)ccc(/C=C/C(=O)O)c1[N+](=O)[O-] | > 100 µM |  |  |  | 
6 | O=C(/C=C/c1ccc(O)c(O)c1)Oc1ccc2ccccc2c1 | > 100 µM | 12.8 µM | 50 µM | 59.8 µM | 58.1 µM
7 | COc1cc(/C=C/C(=O)O)cc(Cl)c1O | > 100 µM |  |  |  | 
8 | O=C(/C=C/c1ccc(O)c(O)c1)Oc1ccccc1 | > 100 µM | 5.9 µM | 75.9 µM | 56.6 µM | 44.3 µM
9 | O=C(/C=C/c1ccc(O)c(O)c1[N+](=O)[O-])OCCc1ccccc1 | > 100 µM | 28.8 µM | 8.7 µM | 27.8 µM | 10.2 µM
10 | C=CCOC(=O)/C=C/c1ccc(O)c(O)c1 | > 100 µM |  |  |  | 
11 | COc1cc(/C=C/C(=O)OCCc2ccccc2)cc([N+](=O)[O-])c1O | > 100 µM | > 300 µM | > 300 µM | > 300 µM | > 300 µM
12 | O=C(/C=C/c1ccc(O)c(O)c1)OCc1ccccc1 [BENZYL CAFFEATE] | > 100 µM | 14.1 µM | 27.3 µM | 48.1 µM | 17.4 µM
13 | COc1cc(/C=C/C(=O)OCCc2ccccc2)cc(Cl)c1O | > 100 µM |  |  |  | 
14 | CCCCCCCCCCCCCCCCCCOC(=O)/C=C/c1ccc(O)c(O)c1 | > 100 µM |  |  |  | 
15 | COc1c(O)ccc(/C=C/C(=O)OC2CC3CCC2(C)C3(C)C)c1[N+](=O)[O-] (stereo not drawn) | > 100 µM | 62.3 µM | 21.1 µM | 32.1 µM | 6.6 µM
16 | C#CCOC(=O)/C=C/c1ccc(O)c(O)c1 | > 100 µM |  |  |  | 
17 | CC(C)OC(=O)/C=C/c1ccc(O)c(O)c1 | > 100 µM |  |  |  | 
18 | COc1cc(/C=C/C(=O)O)ccc1O [FERULATE] | > 100 µM |  |  |  | 
19 | COc1cc(/C=C/C(=O)OCCc2ccccc2)cc(Br)c1O | > 100 µM | > 300 µM | > 300 µM | > 300 µM | > 300 µM
20 | COc1c(O)ccc(/C=C/C(=O)OCCc2ccccc2)c1[N+](=O)[O-] | > 100 µM |  |  |  | 
21 | O=C(O)/C=C/c1ccc(O)c(O)c1 [CAFFEIC ACID] | > 100 µM |  |  |  | 
22 | COc1cc(/C=C/C(=O)O)cc(Br)c1O | > 100 µM |  |  |  | 
23 | CCCCCCC(C)OC(=O)/C=C/c1ccc(O)c(O)c1 (stereo not drawn) | > 100 µM |  |  |  | 
24 | O=C(/C=C/c1ccc(O)c(O)c1)OC1CCCCC1 | > 100 µM | 30.3 µM | 89.3 µM | 97.6 µM | 15.5 µM
25 | CC(C)(COC(=O)/C=C/c1ccc(O)c(O)c1)[N+](=O)[O-] | > 100 µM |  |  |  | 
26 | COC(=O)/C=C/c1ccc(O)c(O)c1 [METHYLCAFFEATE] | > 100 µM |  |  |  | 

The next lines start with results.

Row | IC50 [1] | Structure (SMILES) | IC50 [2] | IC50 [3] | IC50 [4] | IC50 [5]
27 | > 100 µM | COc1cc(/C=C/C(=O)OC2CC3CCC2(C)C3(C)C)cc(Cl)c1O (stereo not drawn) |  |  |  | 
28 | > 100 µM | O=C(O)/C=C/c1ccc(O)c(O)c1[N+](=O)[O-] |  |  |  | 
29 | > 100 µM | CCCCCCCCOC(=O)/C=C/c1ccc(O)c(O)c1 |  |  |  | 
30 | > 100 µM | COc1cc(/C=C/C(=O)OC2CC3CCC2(C)C3(C)C)cc(Br)c1O (stereo not drawn) |  |  |  | 
31 | > 100 µM | CCCOC(=O)/C=C/c1ccc(O)c(O)c1 |  |  |  | 
32 | > 100 µM | CC(C)(C)OC(=O)/C=C/c1ccc(O)c(O)c1 |  |  |  | 
33 | > 100 µM | CCOC(=O)/C=C/c1ccc(O)c(O)c1 [ETHYL CAFFEATE] |  |  |  | 
34 | > 100 µM | COc1cc(/C=C/C(=O)OC2CC3CCC2(C)C3(C)C)cc([N+](=O)[O-])c1O (stereo not drawn) |  |  |  | 
35 | > 100 µM | CCCCOC(=O)/C=C/c1ccc(O)c(O)c1 [BUTYL CAFFEATE] |  |  |  | 
36 | > 100 µM | CC1(C)C2CCC1(C)C(OC(=O)/C=C/c1cc(O)c(O)c([N+](=O)[O-])c1)C2 (stereo not drawn) |  |  |  | 
37 | 25 µM | O=C(/C=C/c1cc(O)c(O)c([N+](=O)[O-])c1)OCCc1ccccc1 | 12.3 µM | 11.4 µM | 22.9 µM | 59.7 µM
38 | 13.5 µM | CC1(C)C2CCC1(C)C(OC(=O)/C=C/c1ccc(O)c(O)c1[N+](=O)[O-])C2 (stereo not drawn) | 40.7 µM | 52.9 µM | 117 µM | 28.7 µM
39 | 19.9 µM | CC1(C)C2CCC1(C)C(OC(=O)/C=C/c1ccc(O)c(O)c1)C2 (stereo not drawn) | > 300 µM | 19.5 µM | 101 µM | 28.2 µM
40 | 26.8 µM | O=C(O)/C=C/c1cc(O)c(O)c([N+](=O)[O-])c1 |  |  |  | 
